{"source": "ChEMBL document CHEMBL2321783", "about": "“Structure-activity relationships of peptides incorporating a bioactive reverse-turn heterocycle at the melanocortin receptors: identification of a 5800-fold mouse melanocortin-3 receptor (mMC3R) selective antagonist/partial agonist versus the mouse melanocortin-4 receptor (mMC4R)” (J Med Chem, 2013)", "key": {"Melanocortin receptor 3 [1]": {"biological_target": "T1, Melanocortin receptor 3 (Mus musculus, UniProt P33033)", "T1 sequence (P33033 whole entry)": "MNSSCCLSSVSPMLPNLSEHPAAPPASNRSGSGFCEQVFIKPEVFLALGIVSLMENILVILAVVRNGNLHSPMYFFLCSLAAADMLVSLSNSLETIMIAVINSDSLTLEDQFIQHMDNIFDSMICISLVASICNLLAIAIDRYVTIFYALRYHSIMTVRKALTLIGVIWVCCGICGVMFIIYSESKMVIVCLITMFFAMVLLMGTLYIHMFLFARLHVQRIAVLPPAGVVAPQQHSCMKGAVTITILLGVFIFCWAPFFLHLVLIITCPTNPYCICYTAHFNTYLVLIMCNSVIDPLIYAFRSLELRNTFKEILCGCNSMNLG", "assay": "Antagonist activity at mouse MC3 receptor expressed in HEK293 cells after 6 hrs by cAMP-based beta-galactosidase reporter gene assay", "format": "functional, cell-based", "conditions": "read-out: pA2 (converted)"}, "Melanocortin receptor 5": {"biological_target": "Melanocortin receptor 5 (Mus musculus, UniProt P41149)", "sequence (P41149 whole entry)": "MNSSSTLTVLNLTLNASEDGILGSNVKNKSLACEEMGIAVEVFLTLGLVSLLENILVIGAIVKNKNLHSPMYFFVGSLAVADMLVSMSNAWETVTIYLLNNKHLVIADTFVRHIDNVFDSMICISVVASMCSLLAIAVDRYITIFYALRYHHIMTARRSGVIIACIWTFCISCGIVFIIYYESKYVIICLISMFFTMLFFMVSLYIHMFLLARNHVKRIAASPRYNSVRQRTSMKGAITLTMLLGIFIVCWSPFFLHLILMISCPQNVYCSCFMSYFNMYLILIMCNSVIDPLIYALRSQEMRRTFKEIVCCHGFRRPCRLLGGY", "assay": "Agonist activity at mouse MC5 receptor expressed in HEK293 cells after 6 hrs by cAMP-based beta-galactosidase reporter gene assay", "format": "functional, cell-based", "in_short": "(§1)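 HEK-293 cells stably expressing the mouse receptor, kept in DMEM with 10% fetal calf serum, transfected with CRE/β-galactosidase reporter. Efficacy is relative to NDP-MSH on the same plate. EC50 is the mean of duplicate wells from three or more independent experiments, fitted by nonlinear least squares.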"}, "Melanocortin receptor 4": {"biological_target": "Melanocortin receptor 4 (Mus musculus, UniProt P56450)", "sequence (P56450 whole entry)": "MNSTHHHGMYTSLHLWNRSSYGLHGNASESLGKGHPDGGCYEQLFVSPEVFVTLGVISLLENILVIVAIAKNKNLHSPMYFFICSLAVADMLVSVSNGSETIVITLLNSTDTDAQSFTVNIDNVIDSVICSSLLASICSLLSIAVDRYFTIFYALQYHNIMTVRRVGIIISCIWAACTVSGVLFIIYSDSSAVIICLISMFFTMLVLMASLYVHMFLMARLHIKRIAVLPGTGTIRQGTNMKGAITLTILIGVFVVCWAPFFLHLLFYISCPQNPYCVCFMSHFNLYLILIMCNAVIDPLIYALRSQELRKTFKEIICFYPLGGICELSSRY", "assay": "Agonist activity at mouse MC4 receptor expressed in HEK293 cells after 6 hrs by cAMP-based beta-galactosidase reporter gene assay", "format": "functional, cell-based", "in_short": "as §1"}, "Melanocortin receptor 3 [2]": {"biological_target": "T1, Melanocortin receptor 3", "assay": "Agonist activity at mouse MC3 receptor expressed in HEK293 cells after 6 hrs by cAMP-based beta-galactosidase reporter gene assay", "format": "functional, cell-based", "in_short": "as §1"}, "[3]": {"biological_target": "Melanocyte-stimulating hormone receptor (Mus musculus, UniProt Q01727)", "sequence (Q01727 whole entry)": "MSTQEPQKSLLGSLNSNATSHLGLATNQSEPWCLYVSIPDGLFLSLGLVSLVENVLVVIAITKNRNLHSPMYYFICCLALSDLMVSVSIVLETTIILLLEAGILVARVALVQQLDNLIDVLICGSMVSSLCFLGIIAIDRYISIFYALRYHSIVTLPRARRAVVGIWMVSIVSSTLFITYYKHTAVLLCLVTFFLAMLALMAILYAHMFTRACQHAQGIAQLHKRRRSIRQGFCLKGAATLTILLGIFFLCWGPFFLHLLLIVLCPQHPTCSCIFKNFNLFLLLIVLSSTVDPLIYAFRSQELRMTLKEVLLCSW", "assay": "Agonist activity at mouse MC1 receptor expressed in HEK293 cells after 6 hrs by cAMP-based beta-galactosidase reporter gene assay", "format": "functional, cell-based", "in_short": "as §1"}, "[4]": {"biological_target": "Melanocortin receptor 3 (Mus musculus) (UniProt P33033)", "sequence (P33033 whole entry)": "as the sequence (P33033 whole entry) above", "assay": "Partial agonist activity at mouse MC3 receptor expressed in HEK293 cells at 10^-4 M to 10^-12 M after 6 hrs by cAMP-based beta-galactosidase reporter gene assay", "format": "functional, cell-based", "in_short": "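In the mMC3R HEK-293 CRE/β-galactosidase reporter assay, cells were exposed 6 h to peptide at 10^-4 to 10^-12 M in IBMX/BSA medium. Maximal efficacy is expressed relative to NDP-MSH run on the same plate.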"}, "Mus musculus": {"organism": "Mus musculus", "assay": "Selectivity for mouse MC3 receptor over mouse MC4 receptor"}}}
{"smiles": "C[C@@H]1NC(=O)[C@H](CC(N)=O)NC(=O)[C@H](Cc2c[nH]c3ccccc23)N2C[C@H](CCCN=C(N)N)NC(=O)[C@@H](CSCC2=O)NC(=O)[C@@H](Cc2ccc3ccccc3c2)NC(=O)[C@H](Cc2cnc[nH]2)NC(=O)[C@@H](NC(=O)[C@@H](N)Cc2ccc(O)cc2)CSSC[C@@H](C(=O)N[C@@H](Cc2ccc(O)cc2)C(N)=O)NC(=O)[C@H](Cc2ccccc2)NC1=O", "values": [{"measurement": "Kb", "setting": "Melanocortin receptor 3 [1]", "result": 25.1, "unit": "nM"}]}
{"smiles": "C[C@@H]1NC(=O)[C@H](CC(N)=O)NC(=O)[C@H](Cc2c[nH]c3ccccc23)NC(=O)[C@H](CCCN=C(N)N)NC(=O)[C@@H](Cc2ccccc2)NC(=O)[C@H](Cc2cnc[nH]2)NC(=O)[C@@H](NC(=O)[C@@H](N)Cc2ccc(O)cc2)CSSC[C@@H](C(=O)N[C@@H](Cc2ccc(O)cc2)C(N)=O)NC(=O)[C@H](Cc2ccccc2)NC1=O", "values": [{"measurement": "EC50", "setting": "Melanocortin receptor 5", "result": 0.00145, "unit": "µM"}, {"measurement": "EC50", "setting": "Melanocortin receptor 4", "result": 0.00017, "unit": "µM"}, {"measurement": "EC50", "setting": "Melanocortin receptor 3 [2]", "result": 0.0017, "unit": "µM"}, {"measurement": "EC50", "setting": "[3]", "result": 0.0003, "unit": "µM"}]}
{"smiles": "C[C@@H]1NC(=O)[C@@H](NC(=O)[C@@H](N)Cc2ccc(O)cc2)CSSC[C@@H](C(=O)N[C@@H](Cc2ccc(O)cc2)C(N)=O)NC(=O)[C@H](Cc2ccccc2)NC(=O)[C@H](C)NC(=O)[C@H](CC(N)=O)NC(=O)[C@H](Cc2c[nH]c3ccccc23)N2C[C@H](CCCNC(=N)N)NC(=O)[C@@H](CSCC2=O)NC(=O)[C@@H](Cc2ccccc2)NC1=O", "values": [{"measurement": "EC50", "setting": "Melanocortin receptor 3 [2]", "result": 4.02, "unit": "µM"}]}
{"smiles": "C[C@@H]1NC(=O)[C@H](Cc2cnc[nH]2)NC(=O)[C@@H](NC(=O)[C@@H](N)Cc2ccc(O)cc2)CSSC[C@@H](C(=O)N[C@@H](Cc2ccc(O)cc2)C(N)=O)NC(=O)[C@H](Cc2ccccc2)NC(=O)[C@H](C)NC(=O)[C@H](CC(N)=O)NC(=O)[C@H](Cc2c[nH]c3ccccc23)N2C[C@H](CCCN=C(N)N)NC(=O)[C@@H](CSCC2=O)NC1=O", "values": [{"measurement": "EC50", "setting": "Melanocortin receptor 5", "result": 7.7, "unit": "µM"}, {"measurement": "EC50", "setting": "Melanocortin receptor 4", "result": 20.1, "unit": "µM"}, {"measurement": "EC50", "setting": "Melanocortin receptor 3 [2]", "result": 7.72, "unit": "µM"}, {"measurement": "EC50", "setting": "[3]", "result": 12.5, "unit": "µM"}]}
{"smiles": "C[C@@H]1NC(=O)[C@H](CC(N)=O)NC(=O)[C@H](Cc2c[nH]c3ccccc23)N2C[C@H](CCCCN)NC(=O)[C@@H](CSCC2=O)NC(=O)[C@@H](Cc2ccccc2)NC(=O)[C@H](Cc2cnc[nH]2)NC(=O)[C@@H](NC(=O)[C@@H](N)Cc2ccc(O)cc2)CSSC[C@@H](C(=O)N[C@@H](Cc2ccc(O)cc2)C(N)=O)NC(=O)[C@H](Cc2ccccc2)NC1=O", "values": [{"measurement": "EC50", "setting": "Melanocortin receptor 3 [2]", "result": 2.54, "unit": "µM"}]}
{"smiles": "C[C@@H]1NC(=O)[C@H](CC(N)=O)NC(=O)[C@H](Cc2c[nH]c3ccccc23)N2C[C@H](CCCNC(=N)N)NC(=O)[C@@H](CSCC2=O)NC(=O)[C@@H](Cc2ccc3ccccc3c2)NC(=O)[C@H](Cc2cnc[nH]2)NC(=O)[C@@H](NC(=O)[C@@H](N)Cc2ccc(O)cc2)CSSC[C@@H](C(=O)N[C@@H](Cc2ccc(O)cc2)C(N)=O)NC(=O)[C@H](Cc2ccccc2)NC1=O", "values": [{"measurement": "Emax", "setting": "[4]", "result": 20, "unit": "%"}]}
{"smiles": "C[C@@H]1NC(=O)[C@H](CC(N)=O)NC(=O)[C@H](Cc2c[nH]c3ccccc23)N2C[C@H](C)NC(=O)[C@@H](CSCC2=O)NC(=O)[C@@H](Cc2ccccc2)NC(=O)[C@H](Cc2cnc[nH]2)NC(=O)[C@@H](NC(=O)[C@@H](N)Cc2ccc(O)cc2)CSSC[C@@H](C(=O)N[C@@H](Cc2ccc(O)cc2)C(N)=O)NC(=O)[C@H](Cc2ccccc2)NC1=O", "values": [{"measurement": "EC50", "setting": "Melanocortin receptor 3 [2]", "result": 8.07, "unit": "µM"}]}
{"smiles": "C[C@@H]1NC(=O)[C@H](CC(N)=O)NC(=O)[C@H](Cc2c[nH]c3ccccc23)N2C[C@H](CCCN=C(N)N)NC(=O)[C@@H](CSCC2=O)NC(=O)[C@@H]2CCCN2C(=O)[C@H](Cc2cnc[nH]2)NC(=O)[C@@H](NC(=O)[C@@H](N)Cc2ccc(O)cc2)CSSC[C@@H](C(=O)N[C@@H](Cc2ccc(O)cc2)C(N)=O)NC(=O)[C@H](Cc2ccccc2)NC1=O", "values": [{"measurement": "EC50", "setting": "Melanocortin receptor 3 [2]", "result": 10.3, "unit": "µM"}]}
{"smiles": "C[C@@H]1NC(=O)[C@H](CC(N)=O)NC(=O)[C@H](Cc2c[nH]c3ccccc23)N2C[C@H](CCCNC(=N)N)NC(=O)[C@@H](CSCC2=O)NC(=O)[C@@H](Cc2ccc(-c3ccccc3)cc2)NC(=O)[C@H](Cc2cnc[nH]2)NC(=O)[C@@H](NC(=O)[C@@H](N)Cc2ccc(O)cc2)CSSC[C@@H](C(=O)N[C@@H](Cc2ccc(O)cc2)C(N)=O)NC(=O)[C@H](Cc2ccccc2)NC1=O", "values": [{"measurement": "Emax", "setting": "[4]", "result": 10, "unit": "%"}, {"measurement": "Kb", "setting": "Melanocortin receptor 3 [1]", "result": 0.126, "unit": "nM"}, {"measurement": "Selectivity ratio", "setting": "Mus musculus", "result": 5800}]}
{"smiles": "C[C@@H]1NC(=O)[C@H](CC(N)=O)NC(=O)[C@H](Cc2c[nH]c3ccccc23)N2C[C@H](CCCNC(=N)N)NC(=O)[C@@H](CSCC2=O)NC(=O)[C@@H](Cc2ccc(I)cc2)NC(=O)[C@H](Cc2cnc[nH]2)NC(=O)[C@@H](NC(=O)[C@@H](N)Cc2ccc(O)cc2)CSSC[C@@H](C(=O)N[C@@H](Cc2ccc(O)cc2)C(N)=O)NC(=O)[C@H](Cc2ccccc2)NC1=O", "values": [{"measurement": "EC50", "setting": "Melanocortin receptor 3 [2]", "result": 0.049, "unit": "µM"}]}
